Laboratory results reported in PubChem BioAssay.
The source made the active and inactive calls.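 The calls were made as follows, unless noted: active = potentiation averaged over duplicate wells exceeding buffer-only control mean by more than 3 SD; inactive = the rest.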

Tests used:
[1] = thallium flux activation in parental CHO cells, counter-screen for KCNQ1 potentiator project (AID 493006;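 active = duplicate-averaged activation above buffer control mean plus 5 SD of those controls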); conditions: parental CHO-K1 cells, FluxOR thallium flux, at 10 µM; stronger effect = higher value
Procedure, shortened: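 Assay system: parental CHO-K1 cells lacking KCNQ1, loaded with FluxOR thallium dye; timing: dye 90 min RT, compound 20 min RT; signal: kinetic thallium-flux fluorescence; repeats: duplicate wells per compound, percent values averaged; benchmarks: buffer and R-L3 controls; reagent: Potassium/thallium depolarization pulse; read-out: fluorescence change ratio scaled 0% buffer, 100% R-L3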

[2] = target: Potassium voltage-gated channel subfamily KQT member 1 (Homo sapiens) (UniProt P51787); test: KCNQ1 potassium channel potentiators, confirmation, FluxOR thallium flux, CHO cells, duplicates (AID 493007); conditions: KCNQ1 cell line, FluxOR thallium flux fluorescence, at 10 µM; stronger effect = higher value, % of reference activator effect, buffer zero;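 as to outcome: cells depolarized by a potassium plus thallium sulfate stimulus after compound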
Procedure, shortened: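 material = CHO cells stably expressing the KCNQ1 potassium channel | repeats = duplicate wells per compound | measure = percent activation between buffer and R-L3 responses | signal = FluxOR thallium-flux fluorescence, kinetic read | schedule = FluxOR dye loading 90 min, compound exposure 20 min, room temperature | control set = buffer and R-L3 controls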

[3] = target: Potassium voltage-gated channel subfamily KQT member 2 (Rattus norvegicus) (UniProt O88943); test: rat KCNQ2 channel potentiation, selectivity assay for KCNQ1 potentiator project, KCNQ2-CHO-K1 cells (AID 493009;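 active = mean duplicate potentiation above the buffer control mean plus 5 SD of buffer wells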;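 also: assay conditions were tuned for KCNQ1 rather than KCNQ2 modulators; signal is max minus min fluorescence divided by baseline after thallium stimulus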); conditions: FluxOR thallium flux fluorescence, at 10 µM; stronger effect = higher value, scaled: buffer 0, activator control 100
[4] = target: Potassium voltage-gated channel subfamily KQT member 1 (Homo sapiens) (UniProt P51787); test: KCNQ1 channel current potentiators, confirmation, orthogonal assay for KCNQ1 potentiator project, IonWorks patch clamp, KCNQ1-CHO cells (AID 493184;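 active = current rise at least 3 SD above the untreated control mean in each of two repeat wells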;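 as to current potentiation: percent change of the same well's current before compound addition so 0% = no change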); conditions: automated patch clamp current, at 10 µM; stronger effect = higher value
Procedure, shortened: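 Assay system – CHO cells carrying KCNQ1 · Medium – pH 7.4 external bath · Probe or stimulus – depolarizing pulse to +40 mV from -90 mV · Compound dosing – one dose, 10 µM final · Measured by – automated perforated-patch electrophysiology · Measure – % potentiation of steady-state current relative to pre-compound · Repeats – two replicates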

[5] = target: Potassium voltage-gated channel subfamily E member 1 (Homo sapiens) + Potassium voltage-gated channel subfamily KQT member 1 (Homo sapiens) (UniProt P15382+P51787); test: KCNQ1/KCNE1 complex potentiators, confirmation, selectivity assay for KCNQ1 potentiator project, thallium flux, CHO-K1 KCNQ1/E1 cells (AID 493186;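 active = mean duplicate activation above the buffer control mean plus 5 SD of those controls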); conditions: FluxOR thallium flux, at 10 µM; stronger effect = higher value
Procedure, shortened: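 Assay system: CHO-K1 cells with KCNQ1/E1 | Dosing: Single compound concentration per well | Incubation: Dye 90 min, compound 20 min, room temperature | Measured by: FluxOR Tl+ flux fluorescence, kinetic read | Controls: Buffer low control, R-L3 high control | Replicates: Duplicate wells per compound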

Sequence of Potassium voltage-gated channel subfamily E member 1 (Homo sapiens) + Potassium voltage-gated channel subfamily KQT member 1 (Homo sapiens) (P51787 whole entry, looked up): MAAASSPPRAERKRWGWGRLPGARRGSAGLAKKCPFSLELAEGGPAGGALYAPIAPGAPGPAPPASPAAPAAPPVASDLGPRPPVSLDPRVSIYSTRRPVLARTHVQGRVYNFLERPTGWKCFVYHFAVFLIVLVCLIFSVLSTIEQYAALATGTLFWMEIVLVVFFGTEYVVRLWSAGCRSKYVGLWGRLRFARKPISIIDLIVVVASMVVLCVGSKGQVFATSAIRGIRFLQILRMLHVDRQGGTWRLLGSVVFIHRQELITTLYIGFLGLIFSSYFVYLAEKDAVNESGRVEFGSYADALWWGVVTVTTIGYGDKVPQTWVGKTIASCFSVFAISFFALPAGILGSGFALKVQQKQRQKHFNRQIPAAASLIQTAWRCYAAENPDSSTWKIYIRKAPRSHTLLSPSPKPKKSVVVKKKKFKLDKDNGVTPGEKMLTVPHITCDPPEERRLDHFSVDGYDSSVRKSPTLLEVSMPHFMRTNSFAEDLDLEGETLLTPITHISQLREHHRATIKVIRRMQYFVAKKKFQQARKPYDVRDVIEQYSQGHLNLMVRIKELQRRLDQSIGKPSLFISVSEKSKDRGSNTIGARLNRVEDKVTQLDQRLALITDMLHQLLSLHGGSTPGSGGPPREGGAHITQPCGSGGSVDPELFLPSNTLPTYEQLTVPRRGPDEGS
Sequence of Potassium voltage-gated channel subfamily KQT member 1 (Homo sapiens) (P51787 whole entry, looked up): as above
Sequence of Potassium voltage-gated channel subfamily KQT member 2 (Rattus norvegicus) (O88943 whole entry, looked up): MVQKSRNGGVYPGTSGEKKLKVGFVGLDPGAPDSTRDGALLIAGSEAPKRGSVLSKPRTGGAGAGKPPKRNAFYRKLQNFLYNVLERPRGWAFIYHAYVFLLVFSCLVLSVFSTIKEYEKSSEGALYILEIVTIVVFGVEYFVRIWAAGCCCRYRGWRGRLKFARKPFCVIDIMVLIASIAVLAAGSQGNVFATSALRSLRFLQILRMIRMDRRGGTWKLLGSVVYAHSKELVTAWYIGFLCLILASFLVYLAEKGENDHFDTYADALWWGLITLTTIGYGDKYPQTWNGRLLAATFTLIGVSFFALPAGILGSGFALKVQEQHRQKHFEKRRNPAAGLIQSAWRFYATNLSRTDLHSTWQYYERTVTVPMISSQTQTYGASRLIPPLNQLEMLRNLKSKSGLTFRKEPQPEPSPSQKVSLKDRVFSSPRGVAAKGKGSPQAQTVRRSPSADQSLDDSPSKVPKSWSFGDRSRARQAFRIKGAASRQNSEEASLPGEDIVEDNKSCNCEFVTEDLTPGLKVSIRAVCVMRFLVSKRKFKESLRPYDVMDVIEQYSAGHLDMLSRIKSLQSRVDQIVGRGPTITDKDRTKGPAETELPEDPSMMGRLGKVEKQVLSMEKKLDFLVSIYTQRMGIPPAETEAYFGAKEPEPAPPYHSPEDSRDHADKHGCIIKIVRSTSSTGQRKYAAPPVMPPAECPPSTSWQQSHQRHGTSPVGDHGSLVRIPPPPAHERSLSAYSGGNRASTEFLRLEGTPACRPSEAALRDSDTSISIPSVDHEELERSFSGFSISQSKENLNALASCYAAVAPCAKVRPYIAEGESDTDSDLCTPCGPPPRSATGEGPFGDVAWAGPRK

O=C(O)c1ccc([N+](=O)[O-])c(CS(=O)(=O)c2ccccc2)c1
inactive: outcome [1] | outcome [2] | outcome [3] | outcome [4] | outcome [5]

CCOC(=O)C1CCN(S(=O)(=O)c2ccc3c4c2CC(=O)N4CC(C)S3)CC1 (stereo not given)
inactive: outcome [1] | outcome [2] | outcome [3] | outcome [4] | outcome [5]

CSc1nc(SCC(=O)O)c2sc3nc(-c4ccccc4)c4c(c3c2n1)CCC4
active: potentiation [2] 30%
inactive: outcome [1] | outcome [3] | outcome [4] | outcome [5]

O=C(CN1CCCCCC1)Nc1ccc(Oc2ccccc2)cc1
inactive: outcome [1] | outcome [2] | outcome [3] | outcome [4] | outcome [5]

S=c1[nH]nc(-c2ccco2)n1/N=C/c1cccc(Cl)c1Cl
inactive: outcome [1] | outcome [3] | outcome [4] | outcome [5]
active: potentiation [2] 23.5%

CN(C)CCNc1ncnc2c1sc1nc(N3CCOCC3)c3c(c12)CC(C)(C)SC3
inactive: outcome [1] | outcome [2] | outcome [3] | outcome [4] | outcome [5]

CCCCOC(=O)c1ccc(NC(=S)NC(=O)c2ccco2)cc1
inactive: outcome [1] | outcome [2] | outcome [3] | outcome [4] | outcome [5]

O=C(NC(=S)Nc1nc2c(s1)CCCC2)c1ccccc1
active: potentiation [2] 26%
inactive: outcome [1] | outcome [3] | outcome [4] | outcome [5]

COc1cccc(NC(=S)N/N=C2/CCCCc3ccccc32)c1
active: potentiation [2] 26%
inactive: outcome [1] | outcome [3] | outcome [4] | outcome [5]

Cn1ccnc1C(=O)c1cccc([N+](=O)[O-])c1
inactive: outcome [1] | outcome [3] | outcome [4] | outcome [5]
active: potentiation [2] 18.5%

Cc1ccc(S(=O)(=O)/N=C(\N)Nc2nc(C)c3ccccc3n2)cc1
inactive: outcome [1] | outcome [2] | outcome [3] | outcome [4] | outcome [5]

COc1ccc(C(=O)/C=C/C(=O)N(CC(=O)NC2CCCCC2)Cc2ccccc2)c(O)c1
active: potentiation [2] 25%
inactive: outcome [1] | outcome [3] | outcome [4] | outcome [5]

O=C(CC1(O)C(=O)N(Cc2ccccc2)c2ccccc21)c1ccncc1 (stereo not given)
active: potentiation [2] 27.5% | potentiation [3] 146%
inactive: outcome [1] | outcome [4] | outcome [5]

COC(=O)[C@H](C)NC(=O)Nc1cc(Cl)ccc1C
inactive: outcome [1] | outcome [2] | outcome [3] | outcome [4] | outcome [5]

CCc1cc(C(=O)N2CCN(c3ccccn3)CC2)sc1C
inactive: outcome [1] | outcome [2] | outcome [3] | outcome [4] | outcome [5]

Cc1ccc(C)c(/C=N/n2cc(-c3ccccc3)[nH]c2=S)c1
active: potentiation [2] 24.5%
inactive: outcome [1] | outcome [3] | outcome [4] | outcome [5]

O=C(NCc1ccccc1)C(=O)Nc1nc(C23CC4CC(CC(C4)C2)C3)cs1
inactive: outcome [1] | outcome [2] | outcome [3] | outcome [4] | outcome [5]

C/C(=N\Nc1nc(C)c(C)s1)c1ccc([N+](=O)[O-])cc1
active: potentiation [2] 43% | potentiation [3] 150%
inactive: outcome [1] | outcome [4] | outcome [5]

CC1=NOC(=O)/C1=C\c1ccc(-c2ccc(Cl)cc2Cl)o1
inactive: outcome [1] | outcome [2] | outcome [3] | outcome [4] | outcome [5]

COc1cccc(NC(=S)NC(=O)c2c(Cl)c(C)nn2C)c1
inactive: outcome [1] | outcome [2] | outcome [3] | outcome [4] | outcome [5]

S=c1[nH]nc(-c2ccco2)n1/N=C/C(Cl)=C/c1ccccc1
active: potentiation [2] 26%
inactive: outcome [1] | outcome [3] | outcome [4] | outcome [5]

CCN(CC(=O)Nc1c(F)cccc1F)C(=O)C1CCN(C(=O)c2ccc(Cl)cc2)CC1
inactive: outcome [1] | outcome [2] | outcome [3] | outcome [4] | outcome [5]

Cc1cc(/C=N/n2cnnc2)c(C)n1-c1cc(Cl)ccc1Cl
active: current potentiation [4] 18.5%
inactive: outcome [1] | outcome [2] | outcome [3] | outcome [5]

CCCn1c(=O)c(C(=O)NNC(=O)c2ccc(Cl)cc2Cl)c(O)c2ccccc21
active: potentiation [2] 30% | potentiation [3] 154%
inactive: outcome [1] | outcome [4] | outcome [5]

Cc1ccc(OCCn2c(=S)[nH]c3ccccc32)c(C(C)C)c1
inactive: outcome [1] | outcome [3] | outcome [4] | outcome [5]
active: potentiation [2] 119%

COc1ccc(C(=O)NC(=S)NNC(=O)c2ccc(C)cc2)cc1
inactive: outcome [1] | outcome [4]
active: potentiation [2] 142% | potentiation [3] 250% | activation [5] 62.3%

Cc1ccc(-c2nnc(SCC(=O)N/N=C/c3ccccc3C(=O)O)n2-c2ccc(Cl)cc2)cc1
inactive: outcome [1] | outcome [2] | outcome [3] | outcome [4] | outcome [5]

NS(=O)(=O)c1ccc(Sc2ccc3c(c2)CCC3)nc1
inactive: outcome [1] | outcome [3] | outcome [4] | outcome [5]
active: potentiation [2] 22.5%

Cn1c(=O)c2c(ncn2CC(=O)N/N=C/C(Cl)=C/c2ccccc2)n(C)c1=O
inactive: outcome [1] | outcome [2] | outcome [3] | outcome [4] | outcome [5]

CCCn1c(N)c(C(=O)CSc2nc3ccccc3c(=O)n2Cc2ccccc2)c(=O)[nH]c1=O
inactive: outcome [1] | outcome [2] | outcome [3] | outcome [4] | outcome [5]

Cc1cccc(NC(=S)c2nc3ccccc3s2)c1
inactive: outcome [1] | outcome [4] | outcome [5]
active: potentiation [2] 146% | potentiation [3] 219%

CC1CCc2c(sc(NC(=O)C(=O)NCc3ccco3)c2C#N)C1 (stereo not given)
inactive: outcome [1] | outcome [2] | outcome [3] | outcome [4] | outcome [5]

CCOC(=O)c1c(C)[nH]sc1=S
inactive: outcome [1] | outcome [3] | outcome [4] | outcome [5]
active: potentiation [2] 18%

COC(=O)N1C(=O)[C@@](Cc2ccccc2)(c2ccccc2)N1C(=O)OC
inactive: outcome [1] | outcome [3] | outcome [4] | outcome [5]
active: potentiation [2] 24%

CCOC(=O)N1CCN(C(=S)NC(=O)c2ccc(F)c(F)c2)CC1
inactive: outcome [1] | outcome [2] | outcome [3] | outcome [4] | outcome [5]

Cc1nc(NC(=S)NC(=O)c2ccccc2)sc1C
inactive: outcome [1] | outcome [2] | outcome [3] | outcome [4] | outcome [5]

COc1cc2c(cc1OC)CN(CCC(=O)c1ccc(Br)cc1)CC2
inactive: outcome [1] | outcome [2] | outcome [3] | outcome [4] | outcome [5]

COc1ccc2c(c1)[nH]c1c(=O)n(/N=C/c3ccc(OC)c(CN4CCCC4)c3)cnc12
inactive: outcome [1] | outcome [2] | outcome [3] | outcome [4] | outcome [5]

CCOC(=O)c1cnn(-c2nc(SC)nc3sc4c(c23)CCCC4)c1N
active: potentiation [2] 29.5% | potentiation [3] 142%
inactive: outcome [1] | outcome [4] | outcome [5]

Cc1ccc(C)c(-n2c3nc(=O)n(C)c(=O)c-3cc3ccccc32)c1
inactive: outcome [1] | outcome [2] | outcome [3] | outcome [4] | outcome [5]

Cc1nc2c3cc(F)ccc3n(CCN3CCCCC3)c2s1
active: potentiation [2] 35%
inactive: outcome [1] | outcome [3] | outcome [4] | outcome [5]

O=C(CCN1Cc2ccccc2C1)c1ccc2c(c1)OCCO2
active: potentiation [2] 45.5%
inactive: outcome [1] | outcome [3] | outcome [4] | outcome [5]

CCCSc1ncnc2c1oc1ccccc12
inactive: outcome [1] | outcome [2] | outcome [3] | outcome [4] | outcome [5]

O=C(c1ccc(-c2ccccc2)cc1)C1CCCN(C(=O)Cn2cncn2)C1 (stereo not given)
inactive: outcome [1] | outcome [2] | outcome [3] | outcome [4] | outcome [5]

Cc1cc(C)nc(N/N=C/c2cccc3ccccc23)n1
inactive: outcome [1] | outcome [2] | outcome [3] | outcome [4] | outcome [5]

CCOC(=O)N1CCC(NC(=O)c2cc(C(=O)NCc3ccc(F)cc3)ccc2CO)CC1
inactive: outcome [1] | outcome [2] | outcome [3] | outcome [4] | outcome [5]

COc1ccc(C(=O)NNC(=S)NC(=O)c2cc(-c3ccccc3)nc3ccccc23)cc1
inactive: outcome [1] | outcome [2] | outcome [3] | outcome [4] | outcome [5]

O=S(=O)(Nc1cccnc1)c1ccc(Cl)cc1
inactive: outcome [1] | outcome [2] | outcome [3] | outcome [4] | outcome [5]

COc1ccc(C2CC(c3c(-c4ccccc4)c4cc(Cl)ccc4[nH]c3=O)=NN2S(C)(=O)=O)cc1OC (stereo not given)
inactive: outcome [1] | outcome [2] | outcome [3] | outcome [4] | outcome [5]

S=c1[nH]nc(COc2ccccc2)n1/N=C/c1ccc(Cl)cc1Cl
inactive: outcome [1] | outcome [2] | outcome [3] | outcome [4] | outcome [5]

CN(C)CCNc1nc2sc3c(c2c(=O)n1CCc1ccccc1)CCCCC3
active: potentiation [2] 19%
inactive: outcome [1] | outcome [3] | outcome [4] | outcome [5]

CN1CCN(Cc2ccc(Sc3ccc(Cl)cc3)c([N+](=O)[O-])c2)CC1
inactive: outcome [1] | outcome [3] | outcome [4] | outcome [5]
active: potentiation [2] 17.5%

O=c1cc(-c2ccccc2)nc2cc(-c3ccco3)[nH]n12
inactive: outcome [1] | outcome [2] | outcome [3] | outcome [4] | outcome [5]

O=C(N/N=C/c1ccc(-c2ccccc2)o1)c1ccccc1O
active: potentiation [2] 31%
inactive: outcome [1] | outcome [3] | outcome [4] | outcome [5]

Cc1ccc(Nc2ccc([N+](=O)[O-])cn2)cc1Cl
active: potentiation [3] 144%
inactive: outcome [1] | outcome [2] | outcome [4] | outcome [5]

Cc1[nH]nc(SCC(=O)N2CCCCC2)c1[N+](=O)[O-]
inactive: outcome [1] | outcome [2] | outcome [3] | outcome [4] | outcome [5]

CC1(C)CC(Nc2ccc(Nc3ccccc3)cc2)CC(C)(C)N1
active: potentiation [2] 23.5%
inactive: outcome [1] | outcome [3] | outcome [4] | outcome [5]

COc1cc(-c2noc(C)c2-c2ccc(N(C)C)nc2)cc(OC)c1OC
inactive: outcome [1] | outcome [2] | outcome [3] | outcome [4] | outcome [5]

Cn1cnc([N+](=O)[O-])c1S(=O)(=O)c1cccc(Cl)c1
inactive: outcome [1] | outcome [2] | outcome [3] | outcome [4] | outcome [5]
